Measured values: publication PMC12139872 (bioRxiv, 2025)

Experiments:
[1] = target: T1, human glutathione reductase (GSR) (Homo sapiens, UniProt P00390); assay: Differential scanning fluorometry; assay type: binding; conditions: 5 μM GSR, 20 μM compound
T1 sequence (P00390 44-522): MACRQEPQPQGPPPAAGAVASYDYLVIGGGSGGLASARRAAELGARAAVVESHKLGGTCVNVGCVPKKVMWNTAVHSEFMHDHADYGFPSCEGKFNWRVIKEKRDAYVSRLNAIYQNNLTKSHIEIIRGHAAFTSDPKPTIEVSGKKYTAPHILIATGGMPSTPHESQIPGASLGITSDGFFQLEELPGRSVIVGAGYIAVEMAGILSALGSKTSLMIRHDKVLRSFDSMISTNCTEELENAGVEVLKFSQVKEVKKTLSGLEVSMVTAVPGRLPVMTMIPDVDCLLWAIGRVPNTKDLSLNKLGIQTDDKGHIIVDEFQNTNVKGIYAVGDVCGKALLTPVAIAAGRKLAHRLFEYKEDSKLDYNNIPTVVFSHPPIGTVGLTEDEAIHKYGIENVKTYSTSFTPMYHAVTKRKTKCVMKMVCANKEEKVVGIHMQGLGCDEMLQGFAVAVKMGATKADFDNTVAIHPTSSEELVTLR
Outline: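 Human GSR (5 µM final), compound (20 µM final) and 5X SYPRO Orange were combined in 20 mM HEPES pH 7.4, 100 mM NaCl, 1% DMSO. Controls: no protein, compound fluorescence, plate autofluorescence, plus 2-AAPA as positive control. Plates were heated from 25 to 95 °C at 1-min steps with FRET-channel readout. Tm was taken from the dRFU derivative, and significance was tested by Student's t-test.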

MOLM-13 = assay: Cytotoxicity of antioxidants; assay type: cell-based; conditions: 72-hour treatment
Outline: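 Each antioxidant (GSH, GSSG, tocopherol, ascorbate) was dissolved in sterile water and applied alone to MOLM-13 cells.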

Molecule	toxicity of exogenously supplemented antioxidant to MOLM-13 (in words) (MOLM-13)	concentrations at which antioxidant is toxic to MOLM-13 (MOLM-13)	further results
CC(=O)NC(CSC(=S)Nc1ccc(NC(=S)SCC(NC(C)=O)C(=O)O)cc1)C(=O)O (centres unmarked) [Compound 2-AAPA, 2-AAPA]	–	–	change in melting temperature (Tm) of GSR [1]: significantly changed the melting temperature
N[C@@H](CCC(=O)N[C@@H](CS)C(=O)NCC(=O)O)C(=O)O [GSH, reduced glutathione]	not toxic	–	–
O=C1O[C@H]([C@@H](O)CO)C(O)=C1O [ascorbate]	–	> 15.63 µM	–
Cc1c(C)c2c(c(C)c1O)CC[C@@](C)(CCC[C@H](C)CCC[C@H](C)CCCC(C)C)O2 [tocopherol]	–	higher than 62.5 μM	–
oxidized glutathione [GSSG]	not toxic	–	–
